Test results from article PMC6166782 (Science signaling, 2018).
Read-outs that look alike come from different tables or passages of the source. Blank lines part the entries; values can stand above or below the compound they belong to.

Legend:
[1] = biological target: T1, pHsp72 (Homo sapiens, UniProt P0DMV8, T66S); assay: Isothermal titration calorimetry, nucleotide binding to pHsp72; conditions: ITC; ratio of Kd
Target sequence in this assay (P0DMV8 2-641 T66S): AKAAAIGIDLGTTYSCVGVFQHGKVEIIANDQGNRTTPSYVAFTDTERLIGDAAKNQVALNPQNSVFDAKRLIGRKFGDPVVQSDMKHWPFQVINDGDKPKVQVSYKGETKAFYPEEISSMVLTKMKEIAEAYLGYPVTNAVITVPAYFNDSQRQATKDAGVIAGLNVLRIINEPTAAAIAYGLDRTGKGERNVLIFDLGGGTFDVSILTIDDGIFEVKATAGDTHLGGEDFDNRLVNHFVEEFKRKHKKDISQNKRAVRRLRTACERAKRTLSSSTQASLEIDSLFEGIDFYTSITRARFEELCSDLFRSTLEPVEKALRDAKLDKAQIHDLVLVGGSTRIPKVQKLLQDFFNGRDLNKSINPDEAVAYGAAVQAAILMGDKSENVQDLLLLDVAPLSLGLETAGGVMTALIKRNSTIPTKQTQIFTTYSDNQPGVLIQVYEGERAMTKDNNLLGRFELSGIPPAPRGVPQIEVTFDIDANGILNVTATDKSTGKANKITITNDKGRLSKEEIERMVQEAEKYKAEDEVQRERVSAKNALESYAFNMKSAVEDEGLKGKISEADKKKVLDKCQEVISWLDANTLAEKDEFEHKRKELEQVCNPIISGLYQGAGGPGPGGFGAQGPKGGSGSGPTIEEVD

[2] = system: pHsp72; assay: Kinetics of substrate peptide release, pHsp72; type: biochemical
How it was run: (§1)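 50 μM Hsp72 (pS66 or unphosphorylated) was pre-equilibrated at room temperature with F-NR and 125 μM ADP in Hepes–KOH pH 7.5 buffer with 10 mM MgCl₂. ADP state: 40 nM F-NR for over 5 h, then 150 μM unlabelled NR. ATP state: 20 nM F-NR, then 2 mM ATP plus 150 μM unlabelled peptide, read every 30 s for 4000 s (mean ± SEM, five assays). FP at 25°C; koff was fitted.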

[3] = system: pHsp72; assay: Peptide release kinetics in the presence of Hsp110, pHsp72; type: biochemical; conditions: ATP, Hsp110 and unlabeled substrate peptide
How it was run: (§2)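 50 μM pS66 or unphosphorylated Hsp72 was equilibrated for several hours at room temperature with 20 nM F-NR and 125 μM ADP in Hepes–KOH pH 7.5 buffer (10 mM MgCl₂, 2 mM DTT). ATP was then added to 2 mM final, with 150 μM unlabelled peptide and 125 μM Hsp110. FP (ex 490/em 535 nm, 25°C) was read every 30 s for 4000 s. koff given as mean ± SEM of six experiments.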

[4] = system: spindle poles, HeLa cells; assay: FRAP of GFP-Hsp72 at spindle poles; type: cell-based; conditions: one spindle pole bleached; average of 4-5 cells from 2 experiments
[5] = system: spindle assembly; conditions: ref [9]; cited from earlier work
[6] = biological target: T1, pHsp72; assay: Kinetics of substrate peptide release, pHsp72; type: biochemical; conditions: pH 7.5, read-out: koff, excess of unlabeled peptide (ADP state)
How it was run: as §1
Target sequence in this assay (P0DMV8 whole entry T66S): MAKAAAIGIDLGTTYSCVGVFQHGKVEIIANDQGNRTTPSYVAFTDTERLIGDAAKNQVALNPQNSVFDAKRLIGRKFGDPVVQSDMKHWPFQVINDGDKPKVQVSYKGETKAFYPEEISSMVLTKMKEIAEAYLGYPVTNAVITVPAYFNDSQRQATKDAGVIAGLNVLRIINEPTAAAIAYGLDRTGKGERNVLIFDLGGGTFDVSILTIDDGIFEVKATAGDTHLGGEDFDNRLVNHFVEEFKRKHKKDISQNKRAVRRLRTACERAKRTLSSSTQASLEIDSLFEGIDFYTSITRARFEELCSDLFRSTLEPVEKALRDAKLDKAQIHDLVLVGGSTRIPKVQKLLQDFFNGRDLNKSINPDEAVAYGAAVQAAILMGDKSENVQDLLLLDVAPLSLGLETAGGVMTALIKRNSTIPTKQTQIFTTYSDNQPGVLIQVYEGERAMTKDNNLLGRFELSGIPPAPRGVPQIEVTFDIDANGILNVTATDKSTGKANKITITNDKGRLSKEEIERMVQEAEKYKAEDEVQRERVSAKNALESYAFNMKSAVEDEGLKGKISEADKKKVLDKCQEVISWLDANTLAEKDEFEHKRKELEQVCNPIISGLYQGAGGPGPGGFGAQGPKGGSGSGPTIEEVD

[7] = biological target: T1, pHsp72; assay: Peptide release kinetics in the presence of Hsp110, pHsp72; type: biochemical; conditions: read-out: koff, ATP, excess of unlabeled peptide, Hsp110
How it was run: as §2
Target sequence in this assay (P0DMV8 whole entry T66S): as above

[8] = biological target: T2, unphosphorylated Hsp72 (Homo sapiens, UniProt P0DMV8); assay: Fluorescence polarization peptide binding, unphosphorylated Hsp72
How it was run: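 Unphosphorylated Hsp72 serially diluted in Buffer A (pH 7.5, 10 mM MgCl₂). ADP state: 125 μM ADP plus 20 nM F-NR, several hours at room temperature to equilibrium. ATP state: 2 mM ATP for 2 min, then 20 nM F-NR, read after 10 min. FP at 25°C, ex 490/em 535 nm. Kd from one-site nonlinear fit; ATP Kd divided by ADP Kd.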
Target sequence in this assay (P0DMV8 whole entry): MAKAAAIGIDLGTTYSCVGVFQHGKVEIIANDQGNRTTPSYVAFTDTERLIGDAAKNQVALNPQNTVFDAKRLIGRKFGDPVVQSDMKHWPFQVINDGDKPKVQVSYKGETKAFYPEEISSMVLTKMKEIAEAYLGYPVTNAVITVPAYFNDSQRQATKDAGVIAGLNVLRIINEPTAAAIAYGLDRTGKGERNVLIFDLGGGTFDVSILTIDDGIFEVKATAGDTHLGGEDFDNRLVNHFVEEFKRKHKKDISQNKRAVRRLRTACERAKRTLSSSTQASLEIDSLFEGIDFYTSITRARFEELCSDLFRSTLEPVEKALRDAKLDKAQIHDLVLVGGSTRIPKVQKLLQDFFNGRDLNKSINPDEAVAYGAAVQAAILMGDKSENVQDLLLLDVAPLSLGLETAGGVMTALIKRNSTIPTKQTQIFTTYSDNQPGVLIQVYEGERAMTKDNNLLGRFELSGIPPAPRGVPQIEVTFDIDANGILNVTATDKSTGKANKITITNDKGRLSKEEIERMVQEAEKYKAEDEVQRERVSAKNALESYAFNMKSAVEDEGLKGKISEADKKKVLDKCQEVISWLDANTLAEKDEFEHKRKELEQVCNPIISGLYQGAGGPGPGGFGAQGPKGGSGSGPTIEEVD

[9] = biological target: T2, unphosphorylated Hsp72; assay: Kinetics of substrate peptide release, unphosphorylated Hsp72; type: biochemical; conditions: pH 7.5, read-out: koff, excess of unlabeled peptide (ADP state)
How it was run: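 Hsp72 (50 μM) preloaded at room temperature with F-NR in 125 μM ADP, Buffer A (25 mM Hepes-KOH pH 7.5, 150 mM KCl, 10 mM MgCl₂, 2 mM DTT). ADP state: 40 nM F-NR, >5 h, then chased with 150 μM unlabelled NR. ATP state: 20 nM F-NR, then 2 mM ATP plus 150 μM unlabelled peptide. FP read over time at 25°C; koff fitted. Mean ± SEM, four (ADP) or five (ATP) runs.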
Target sequence in this assay (P0DMV8 whole entry): as above

[10] = biological target: T2, unphosphorylated Hsp72; assay: Peptide release kinetics in the presence of Hsp110, unphosphorylated Hsp72; type: biochemical; conditions: read-out: koff, ATP, excess of unlabeled peptide, Hsp110
How it was run: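 Unphosphorylated Hsp72 (50 μM) equilibrated for several hours at room temperature with 20 nM F-NR and 125 μM ADP in Buffer A (pH 7.5, 150 mM KCl, 10 mM MgCl₂). Release triggered by 2 mM ATP (final) with 150 μM unlabelled peptide and 125 μM His-tagged, E. coli-expressed Hsp110. FP (ex 490/em 535 nm, 25°C) every 30 s for 4000 s; koff fitted. Mean ± SEM, six experiments.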
Target sequence in this assay (P0DMV8 whole entry): as above

[11] = biological target: T1, pHsp72; assay: ATP mediated substrate release assay, pHsp72; type: biochemical; conditions: 100 μM VER-155008, 2 mM ATP; Fig. S7, C to E; protein form not given
How it was run: (§3)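 Full-length Hsp72 (unphosphorylated, or pSer66 genetically encoded in E. coli) at 50 μM was equilibrated at room temperature for several hours with 20 nM F-NR or F-ALLQ peptide and 125 μM ADP in Buffer A (Hepes-KOH pH 7.5, 10 mM MgCl₂, 2 mM DTT). ATP was added to 2 mM final, with 100 μM VER-155008 included. FP (ex 490/em 535 nm, 25°C) was read before ATP, then every 30 s for 4000 s.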
Target sequence in this assay (P0DMV8 2-641 T66S): as the sequence (P0DMV8 2-641 T66S) above

[12] = biological target: T2, unphosphorylated Hsp72; assay: ATP mediated substrate release assay, unphosphorylated Hsp72; type: biochemical; conditions: 100 μM VER-155008, 2 mM ATP; Fig. S7, C to E
How it was run: as §3
Target sequence in this assay (P0DMV8 2-641): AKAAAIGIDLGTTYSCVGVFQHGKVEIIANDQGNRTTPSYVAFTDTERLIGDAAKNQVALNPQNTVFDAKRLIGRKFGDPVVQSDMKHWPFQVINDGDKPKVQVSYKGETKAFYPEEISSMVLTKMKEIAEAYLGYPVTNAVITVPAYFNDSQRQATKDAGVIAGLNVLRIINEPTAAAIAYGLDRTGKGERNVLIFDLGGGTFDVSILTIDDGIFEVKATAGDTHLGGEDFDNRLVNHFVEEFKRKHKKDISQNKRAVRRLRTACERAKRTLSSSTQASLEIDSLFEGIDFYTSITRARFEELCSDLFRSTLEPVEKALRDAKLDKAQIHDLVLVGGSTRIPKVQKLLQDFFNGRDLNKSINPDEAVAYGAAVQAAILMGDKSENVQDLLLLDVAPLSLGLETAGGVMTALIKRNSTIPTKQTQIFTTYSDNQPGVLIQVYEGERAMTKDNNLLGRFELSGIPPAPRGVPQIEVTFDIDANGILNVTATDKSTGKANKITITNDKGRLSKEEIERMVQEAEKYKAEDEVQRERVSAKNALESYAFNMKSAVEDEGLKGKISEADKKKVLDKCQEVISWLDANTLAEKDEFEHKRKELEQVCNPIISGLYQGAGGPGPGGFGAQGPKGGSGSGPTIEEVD

[13] = system: mitotic spindle; conditions: ref [9]; cited from earlier work
[14] = biological target: fluorescein-labeled NR peptide (F-NR); assay: fluorescence polarisation
[15] = biological target: fluorescein-labeled NR peptide (F-NR); assay: fluorescence polarisation; remark: listed apart in the source

Chain of Heat shock protein 72 (Hsp72), unphosphorylated, full-length (P0DMV8 whole entry): as the sequence (P0DMV8 whole entry) above

- fold tighter nucleotide binding, pHsp72 vs unphosphorylated Hsp72 [1]: 3.6 fold
Compound: Nc1ncnc2c1ncn2[C@@H]1O[C@H](COP(=O)(O)OP(=O)(O)NP(=O)(O)O)[C@@H](O)[C@H]1O [AMP-PNP, adenylyl-imidodiphosphate]

- increase of ATP-mediated rate of release of substrate peptide [11]: ~ 2.6
- fold reduction of ATP substrate release rate [12]: ~ 8.6 fold
Compound: N#Cc1ccc(COC[C@H]2O[C@@H](n3c(NCc4ccc(Cl)c(Cl)c4)nc4c(N)ncnc43)[C@H](O)[C@@H]2O)cc1 [VER-155008]
- effect on spindle assembly [5]: disrupted spindle assembly
- effect on binding of peptide substrate ([8]; 100 μM VER-155008, DMSO control, Fig. S7, form of Hsp72 not stated): did not affect the binding of peptide substrate

- fold tighter nucleotide binding, pHsp72 vs unphosphorylated Hsp72 [1]: ten times more tightly
Compound: Nc1ncnc2c1ncn2[C@@H]1O[C@H](COP(=O)(O)OP(=O)(O)O)[C@@H](O)[C@H]1O [ADP, adenosine diphosphate]

- fold tighter nucleotide binding, pHsp72 vs unphosphorylated Hsp72 [1]: twice as tightly
Compound: Nc1ncnc2c1ncn2[C@@H]1O[C@H](COP(=O)(O)OP(=O)(O)OP(=O)(O)O)[C@@H](O)[C@H]1O [ATP, adenosine triphosphate]

Second part, the compound before the results:

Compound: pHsp72: full-length Hsp72 with incorporation of pSer^66
- times slower peptide release rate, pHsp72 vs unphosphorylated ([2]; ADP state): ~ 1.5 times
- times slower peptide release rate, pHsp72 vs unphosphorylated ([2]; ATP state): ~ 8 times
- fold slower peptide release rate, pHsp72 vs Hsp72, in presence of Hsp110 [3]: ~ 2.7 fold

Compound: T66E
- FRAP recovery [4]: very little recovery
- effect on spindle assembly [5]: can rescue the defects in spindle assembly due to NEK6 depletion

Compound: CC(C)C[C@H](NC(=O)[C@H](CCCNC(=N)N)NC(=O)[C@H](CC(N)=O)NC(=O)c1ccc2c(c1)C(=O)OC21c2ccc(O)cc2Oc2cc(O)ccc21)C(=O)N[C@@H](CC(C)C)C(=O)N[C@@H](CC(C)C)C(=O)N[C@H](C(=O)NCC(=O)O)[C@@H](C)O [F-NR]
- koff [6]: 0.00079 ± 3e-05 s⁻¹
- koff [7]: 0.0252 ± 0.0017 s⁻¹
- factor by which ATP weakened peptide interaction vs ADP ([8]; unphosphorylated Hsp72, ATP vs ADP, ratio of Kd): 40
- koff [9]: 0.00123 ± 4e-05 s⁻¹
- koff [10]: 0.0673 ± 0.0077 s⁻¹

Compound: T66A
- localization to the spindle [13]: did not localize to the spindle
- effect on spindle assembly [5]: causes defects in spindle assembly

Compound: pSer^66-Hsp72 (pHsp72), full-length, with genetically encoded phosphoserine at position 66 (from UniProt P0DMV8 1-641) (natural protein)
- Kd [14]: 27.6 µM

Compound: Heat shock protein 72 (Hsp72), unphosphorylated, full-length (from UniProt P0DMV8 1-641) (natural protein)
- Kd [14]: 157 µM
- Kd [15]: 3.95 µM
